A selection: hits, their analogues and other compounds. The true share with any hit is near 3.5%.
PglD DTNB – C. jejuni PglD acetyltransferase inhibitors, primary screen, biochemical, DTNB colorimetric, single point. purified PglD enzyme, DTNB colorimetric CoA detection. inhibition, % at 12.5 µM. actives 0.098% (n = 360,000). AID 602405, 2012; in the data active = inhibition above about 16%, passing the limit was not always enough; inconclusive = no clear call, values can overlap the other calls
Ecoli rRNA inh – reduced GFP signal of wild-type E. coli, primary screen, bacterial rRNA inhibitor project, GFP/RFP fluorescence, OD600, single point. AID 720706, 2013. E. coli WT GFP vs humanized-ribosome RFP mutants, 24 h; hits give low values; DMSO median 0, no signal -100. GFP signal change (wild-type ribosome), % (test concentration not listed). actives 1.6% (n = 350,000);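 active = significant combined selectivity score with lowered wild-type GFP, culture density cut under 30%, mutant RFP and density less affected; inactive = any of these conditions unmet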
HIV Env fusion – inhibitors of HIV-1 Env-driven cell-cell fusion, primary screen, HeLa-JRFL effector, CEM21 target cells, luciferase; AID 651610, 2012; inhibition, % at 12.3 µM; actives 1.1% (n = 360,000);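 active = mean replicate inhibition score of at least 50 and every replicate individually at or above 50; inconclusive = only one of the two criteria met; inactive = mean below 50 and not all replicates reaching 50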
PGC1a acetyl inh – inhibitors of PGC1a acetylation signal, primary screen, cell-based, U2OS, AlphaScreen, inhibitor mode. AlphaScreen anti-acetyl-lysine; with virally co-expressed GCN5 acetyltransferase. inhibition, % at 15.6 µM. actives 0.17% (n = 350,000). AID 651687, 2012;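 active = every replicate shows inhibition of at least 40%; inconclusive = mean inhibition at least 40% but some replicate below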
DENV2 CPE rescue – inhibitors of DENV2 cytopathic effect, primary screen, cell-based, plate reader, single concentration | DENV2-infected cells, cytopathic effect rescue | CPE inhibition, % at 9.99 µM | actives 1.7% (n = 350,000); in the data active = CPE inhibition above about 20%, passing the limit was not always enough; inconclusive = no clear call, values can overlap the other calls; tested in BHK-21 cells
FN deposition inh – inhibitors of fibronectin matrix deposition, primary screen, AH1F cells, Alexa488-fibronectin fluorescence, plate reader; inhibition, % at 12.6 µM; AH1F fibroblasts, overnight; actives 0.086% (n = 350,000); AID 743247, 2014;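 active = mean inhibition across replicates of 30% or more, regardless of how many single replicates reach that level; inconclusive = mean under 30% yet at least half of replicates reach 30%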
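Material: AH1F fibroblast monolayer depositing Alexa488-labelled fibronectin into matrix | Input: 10000 AH1F cells/well | Medium: DMEM plus 2% serum, read in PBS | Reagent: Alexa488-fibronectin, 24 nM final in well | Compound dosing: One dose per compound, pinned | Schedule: 1 h adhesion, overnight exposure | Measured by: Fluorescence at 485 nm excitation, 525 nm emission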
Numbers stand for hits; - = inactive; ? = inconclusive; . = not tested or not shown; [ ] = dose if it differs, or a comment.

SMILES | PglD DTNB | Ecoli rRNA inh | HIV Env fusion | PGC1a acetyl inh | DENV2 CPE rescue | FN deposition inh
Cc1ccc(S(=O)(=O)N[C@H]2CC[C@H](CCNC(=O)C3CCCC3)O[C@@H]2CO)cc1 | - | - | - | - | 72 | -
Oc1ccc(C[C@H]2CNC(=S)N2CC2CCCN2C[C@H](Cc2ccc(O)cc2)N2C[C@H](Cc3ccc(O)cc3)N(CC3CCCCC3)C2=S)cc1 (some centres undefined) | - | - | 91 | - | - | .
C[C@H](CO)N1C[C@H](C)[C@@H](CN(C)Cc2ccc(C(F)(F)F)cc2)Oc2ccc(NC(=O)CCCN(C)C)cc2CC1=O | - | - | - | - | - | .
COc1ccc2c3c([nH]c2c1)[C@@H](CO)N(C(C)=O)CC31CN(C(=O)Nc2c(C)noc2C)C1 | . | - | . | . | . | .
COc1cc(N=C2C(=O)N3CCCc4cccc2c43)cc(OC)c1 | . | . | - | . | . | -
COc1ccccc1-n1c(C)c(C(C)=O)c2cc(O)ccc21 | - | - | - | - | - | -
Cc1nc(N(C)C)c2sc(=S)n(C)c2n1 | - | - | - | - | 38 | -
COc1ccc(S(=O)(=O)N[C@H]2CC[C@@H](CCNC(=O)CN3CCOCC3)O[C@H]2CO)cc1 | - | - | - | - | 94 | -
Cc1ccc(NC(=O)c2ccc(S(=O)(=O)N3CCCCCC3)cc2)nc1 | - | - | - | - | - | -
CC1(C)C2CCC(C2)C1(C)N=C1OC(CCl)CS1 (centres undefined) | - | -21.9 | - | - | - | -
C[C@@H]1CN([C@H](C)CO)C(=O)c2cc(NC(=O)NC3CCCCC3)ccc2O[C@@H](C)CCCCO[C@@H]1CN(C)Cc1ccc2c(c1)OCO2 | - | - | ? | - | - | .
COc1cccc(S(=O)(=O)N2CC3(CN(C(=O)Nc4cccc(F)c4)[C@H](CO)c4[nH]c5cc(OC)ccc5c43)C2)c1 | . | - | 80[16.7 µM] | . | - | .
Cc1ccc2c(c1)nnn2C1CCN(S(=O)(=O)c2ccc(C(=O)N3C(C)CCCC3C)cc2)CC1 (centres undefined) | - | . | 67 | - | . | .
COc1ccc(-c2ccc([C@@H]3[C@@H](CO)N4C(=O)CN(Cc5ccc(C)cc5)C[C@H]34)cc2)cc1 | . | - | . | - | - | .
O=C(N/N=C/c1ccccc1F)C(=O)N1CCCCCC1 | - | - | - | - | - | -
COc1ccccc1-c1ccccc1[C@H]1[C@H](C#N)N(C(=O)CN(C)C)[C@H]1CO | . | - | . | - | - | -
C[C@H](CO)N1C[C@H](C)[C@H](CN(C)C(=O)C2CC2)OCc2ccccc2-c2c(n(C)c3ccccc23)C1=O | - | - | 60.4[16.7 µM] | - | - | -
COc1ccc([Si](C)(C)[C@@H]2[C@@H](CCO)O[C@]3(C(=O)N(Cc4ccc(N5CCOC5=O)cc4)c4ccccc43)[C@H]2C)cc1 | - | . | 57[16.7 µM] | - | - | .
CCC(=O)Nc1ccc2c(c1)C(=O)N(C)[C@H]1CC[C@@H](CC(=O)N[C@@H](C)c3ccccc3)O[C@H]1CO2 | - | - | - | - | 70.6 | -
OC[C@@H]1[C@H](c2ccc(C#Cc3cccnc3)cc2)[C@H]2CN(Cc3ccccc3F)CCCCN12 | - | - | . | - | - | .
C[C@H](CO)N1C[C@H](C)[C@H](CN(C)Cc2ccccc2)OCCCC[C@H](C)Oc2ccc(NC(=O)CCCN(C)C)cc2C1=O | - | - | - | - | - | -
COCC(=O)Nc1ccc2c(c1)C(=O)N(C)C[C@H](OC)[C@H](C)CN(C(=O)CC1CC1)[C@H](C)CO2 | - | - | - | - | 42 | -
CC(=O)Nc1ccc2c(c1)C(=O)N(C)[C@@H]1CC[C@H](CC(=O)Nc3cn(C)nc3C)O[C@@H]1CO2 | . | - | - | - | - | -
CN1C(=O)c2cc(NC(=O)C3CCCC3)ccc2OC[C@H]2O[C@H](CC(=O)NCCc3ccncc3)CC[C@@H]21 | . | - | . | - | 28.6 | -
O=S(=O)(c1ccccc1)N1C[C@H]2[C@@H](c3ccccc31)[C@H](CO)N2Cc1ccc(F)cc1 | - | - | . | - | - | .
SMILES | PglD DTNB | Ecoli rRNA inh | HIV Env fusion | PGC1a acetyl inh | DENV2 CPE rescue | FN deposition inh
O=C(C[C@@H]1CC[C@@H]2[C@H](COC[C@@H](O)CN2Cc2ccc(F)cc2)O1)N1CCc2ccccc2C1 | 25 | - | . | - | - | -
CCC(=O)Nc1ccc2c(c1)C(=O)N(C)[C@@H]1CC[C@H](CC(=O)N[C@@H](C)c3ccccc3)O[C@H]1CO2 | - | - | - | - | 62.2 | -
CC(=O)Nc1ccc(S(=O)(=O)N(CC(=O)Nc2cc(C)on2)Cc2ccc(F)cc2)cc1 | . | -24.2 | - | . | - | -
N#C[C@H]1[C@@H](c2ccc(C3=CCCCC3)cc2)[C@H](CO)N1S(=O)(=O)c1cccc(F)c1 | - | - | - | - | - | -
C[C@@H]1CN([C@@H](C)CO)C(=O)c2cc(NS(=O)(=O)c3ccccc3)ccc2O[C@@H](C)CCCCO[C@H]1CN(C)Cc1ccncc1 | - | - | - | - | - | -
N#C[C@@H]1[C@@H](c2ccccc2C2=CCCCC2)[C@@H](CO)N1S(=O)(=O)c1cccc(F)c1 | . | - | . | - | - | -
CCN(c1ccccc1)S(=O)(=O)c1ccc(C(=O)N2CCN(c3ccccc3F)CC2)cc1 | - | - | - | . | 53 | -
CN1C(=O)c2cc(NC(=O)C3CCC3)ccc2OC[C@@H]2O[C@H](CC(=O)NCCc3ccncc3)CC[C@H]21 | . | - | . | - | - | -
CCOC(=O)Nc1sc(C)c(C)c1C(=O)OCC | . | -19.9 | - | . | - | -
O=C(CN1C2CCCC1CC(NC(=O)c1ccccc1)C2)Nc1ccccc1C(F)(F)F (centres undefined) | - | -41 | - | - | - | -
Cc1ccc(S(=O)(=O)N2CCN(C(=O)C(O)c3ccccc3)CC2)cc1 (centres undefined) | . | . | - | . | 37 | -
COc1ccc(-c2cn(CC[C@H]3CC[C@H](NC(=O)c4cnccn4)[C@H](CO)O3)nn2)cc1 | - | - | - | - | - | -
CC(C)(C)/C(COc1ccccc1[N+](=O)[O-])=N/O | - | -17 | - | . | - | -
CCC(=O)Nc1ccc2c(c1)OC[C@@H](C)N(C(=O)Nc1ccccc1F)C[C@@H](C)[C@H](OC)CN(C)C2=O | - | - | . | - | 22 | -
CO[C@@H]1CN(C)C(=O)c2cc(NC(=O)c3ccc4c(c3)OCO4)ccc2OC[C@@H](C)N(CCC(F)(F)F)C[C@H]1C | - | - | . | - | 23 | -
Cc1ccccc1S(=O)(=O)N1CCCCN2[C@@H](CO)[C@@H](c3ccc(C#CCN(C)C)cc3)[C@@H]2C1 | - | - | . | - | - | -
Cc1c(C)n(C(=O)CN2CCC(C(N)=O)CC2)c2ccccc12 | - | . | . | - | . | .
